Source: PMC3313684 (Journal of Natural Products, 2012)
In brackets after ≈: the same amount, converted by molar mass. Like-named read-outs stand apart in the source and are kept apart here.

Legend:
[1] = tested on: KAT-4 cells; test: Anaplastic thyroid carcinoma cell line inhibition, KAT-4; type: cell-based, human; details: for GI50: Homo sapiens, KAT-4, read-out: KAT-4 GI50
Method in brief: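 Growth inhibition by the NCI sulforhodamine B method. Cells were plated in RPMI1640 with 5% fetal bovine serum and grown 24 h. Serial dilutions of test compound were then added for 48 h. Plates were fixed with trichloroacetic acid, stained with sulforhodamine B and read by plate reader. GI50 is the concentration giving a 50% drop in net protein increase, calculated from optical density data.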

[2] = tested on: Neisseria gonorrhoeae; test: Antimicrobial susceptibility, Neisseria gonorrhoeae; type: cell-based; details: for MIC: Neisseria gonorrhoeae, read-out: MIC Neisseria gonorrhoeae; for MIC Neisseria gonorrhoeae: broth microdilution
Method in brief: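 Neisseria gonorrhoeae ATCC 49226 tested by broth microdilution following standard bacterial dilution guidelines. MIC taken as the lowest concentration inhibiting all visible growth (optically clear). Assays repeated on separate days.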

[3] = tested on: Micrococcus luteus; details: previously shown; cited from earlier work
[4] = tested on: Neisseria gonorrhoeae; details: previously shown; cited from earlier work
[5] = tested on: SW1736 cells; test: Anaplastic thyroid carcinoma cell line inhibition, SW1736; type: cell-based, human
[6] = tested on: human umbilical vein endothelial cells (HUVEC); test: HUVEC Matrigel cord formation assay; type: cell-based; details: 0.001 μg/mL, 24 h
[7] = tested on: tubulin; test: Inhibition of [3H]colchicine binding to tubulin; details: 10 μM compound, 1.0 μM tubulin, 5.0 μM [3H]colchicine
[8] = tested on: Micrococcus luteus; test: Antimicrobial susceptibility, Micrococcus luteus; type: cell-based; details: read-out: MIC Micrococcus luteus
Method in brief: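 Broth microdilution susceptibility to an established standard for aerobic bacteria, strain Presque Isle 456. Test compound was reconstituted in a small volume of sterile DMSO and diluted in medium just before the assay. MIC was the lowest concentration that stopped all visible growth (optically clear). Assays were repeated on separate days.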

COc1ccc(/C=C\c2cc(I)c(OC)c(I)c2)cc1OP(=O)([O-])[O-].[K+].[K+] [12a, Potassium 3,5-Diiodo-4,4′dimethoxy-Z-stilbene 3′-O-phosphate]
GI50 [1]: 0.38 to 0.44 µg/mL | times less inhibitory than the phenols 9a and 9c ([1]; KAT-4): 10 × | MIC [2]: 0.5 to 4 µg/mL

COc1ccc(/C=C\c2cc(I)c(OC)c(I)c2)cc1OP(=O)([O-])[O-].[Li+].[Li+] [12c, Lithium 3,5-Diiodo-4,4′-dimethoxy-Z-stilbene 3′-O-phosphate]
MIC [2]: 0.5 to 2 µg/mL

COc1ccc(/C=C\c2cc(I)c(OC)c(I)c2)cc1OP(=O)([O-])[O-].[Na+].[Na+] [12b, Sodium 3,5-Diiodo-4,4′-dimethoxy-Z-stilbene 3′-O-phosphate]
MIC [2]: 32 to 64 µg/mL

Tryptophan-OMe 3,5-Diiodo-4,4′-dimethoxy-Z-stilbene 3′-O-phosphate [12g]
MIC Neisseria gonorrhoeae [2]: < 0.5 µg/mL

COc1ccc(/C=C\c2cc(OC)c(OC)c(OC)c2)cc1O [1a, combretastatin A-4]
MIC Micrococcus luteus [3]: 25-100 μg/disk | MIC Neisseria gonorrhoeae [4]: 25-100 μg/disk

COc1ccc(/C=C\c2cc(OC)c(OC)c(OC)c2)cc1OP(=O)([O-])[O-].[Na+].[Na+] [1b, fosbretabulin]
MIC Micrococcus luteus [3]: 25-100 μg/disk | MIC Neisseria gonorrhoeae [4]: 25-100 μg/disk

Piperdine 3,5-Diiodo-4,4′-dimethoxy-Z-stilbene 3′-O-phosphate [12e]
MIC Neisseria gonorrhoeae [2]: < 0.5 µg/mL

C1COCCN1.COc1ccc(/C=C\c2cc(I)c(OC)c(I)c2)cc1OP(=O)(O)O [12d, Morpholine 3,5-Diiodo-4,4′-dimethoxy-Z-stilbene 3′-O-phosphate]
MIC Neisseria gonorrhoeae [2]: < 0.5 µg/mL

Tris 3-Iodo-4,4′,5-trimethoxy-Z-stilbene 3′-O-phosphate [11h]
MIC Neisseria gonorrhoeae [2]: 32 to 64 µg/mL

COc1ccc(/C=C\c2cc(I)c(OC)c(OC)c2)cc1OP(=O)([O-])[O-].[K+].[K+] [11a, Potassium 3-Iodo-4,4′,5-trimethoxy-Z-stilbene 3′-O-phosphate]
GI50 [1]: 0.37 to 0.43 µg/mL

Morpholine 3-Iodo-4,4′,5-trimethoxy-Z-stilbene 3′-O-phosphate [11d]
MIC Neisseria gonorrhoeae [2]: 16 to 32 µg/mL

Tryptophan-OMe 3-Iodo-4,4′,5-trimethoxy-Z-stilbene 3′-O-phosphate [11g]
MIC Neisseria gonorrhoeae [2]: 4 to 8 µg/mL

Glycine-OMe 3,5-Diiodo-4,4′-dimethoxy-Z-stilbene 3′-O-phosphate [12f]
MIC Neisseria gonorrhoeae [2]: <0.5 to 1 µg/mL

COc1ccc(/C=C\c2cc(I)c(OC)c(OC)c2)cc1O [9a, 3-Iodo-4,4′,5-trimethoxy-3′-hydroxy-Z-stilbene]
times less active against the SW1736 line than against KAT-4 [5]: 100 × | cord lengths and junction numbers [6]: markedly reduced | inhibition of colchicine binding to tubulin, % inhibition ± SD [7]: 100 ± 0.8% | MIC [8]: 2 to 4 µg/mL (≈ 4.85 to 9.7 µM)

COc1ccc(/C=C\c2cc(I)c(OC)c(I)c2)cc1O [9c, 3,5-Diiodo-4,4′-dimethoxy-3′-hydroxy-Z-stilbene]
GI50 [1]: 0.039 to 0.063 µg/mL (≈ 0.0768 to 0.124 µM) | times less active against the SW1736 line than against KAT-4 [5]: 100 × | cord lengths and junction numbers [6]: markedly reduced | inhibition of colchicine binding to tubulin, % inhibition ± SD [7]: 100 ± 0.3% | MIC [8]: 4 to 16 µg/mL (≈ 7.87 to 31.5 µM)

Tris 3,5-Diiodo-4,4′dimethoxy-Z-stilbene 3′-O-phosphate [12h]
MIC Neisseria gonorrhoeae [2]: <0.5 to 2 µg/mL
